According to ChEMBL document CHEMBL1135806, “Synthesis, biological evaluation, and quantitative structure-activity relationship analysis of new Schiff bases of hydroxysemicarbazide as potential antitumor agents” (J Med Chem, 2002):

system: L1210; test: Activity against lymphocytic murine leukemia cell line L1210 using MTS/PES microculture tetrazolium assay; assay type: functional, cell-based; conditions: Mus musculus
In short: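 L1210 cells kept in RPMI-1640 with 10% FBS and penicillin/streptomycin, 37 °C, 5% CO2. Seeded at 1×10^5/mL. DMSO stocks diluted in medium to six concentrations, 2×10⁻³ to 1×10⁻⁸ M, in triplicate; final DMSO 1% at top dose, otherwise <0.25%. Incubated 65 h, then MTS/PES for 3 h, A490. Inhibition relative to DMSO control; IC50 by probit regression; repeated at least twice.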

| SMILES | IC50 |
| --- | --- |
| O=C(NO)N/N=C/c1cccc([N+](=O)[O-])c1 | 399 µM |
| CC(=O)Nc1ccc(/C=N/NC(=O)NO)cc1 | 944 µM |
| COc1ccc(/C=N/NC(=O)NO)cc1 | 317 µM |
| O=C(NO)N/N=C/c1ccc(O)c(O)c1O | 2.7 µM |
| O=C(NO)N/N=C/c1c2ccccc2c(Cl)c2ccccc12 | 5.4 µM |
| O=C(NO)N/N=C/c1ccc2c(c1)OCCO2 | 178 µM |
| Cc1c2ccccc2c(/C=N/NC(=O)NO)c2ccccc12 | 4.4 µM |
| O=C(NO)N/N=C/c1c[nH]c2ccccc12 | 477 µM |
| O=C(NO)N/N=C/c1ccc(OCc2ccccc2)cc1 | 48.1 µM |
| O=C(NO)N/N=C/c1ccc([N+](=O)[O-])s1 | 10.6 µM |
| O=C(NO)N/N=C/c1cc(Br)ccc1O | 10.1 µM |
| N#Cc1ccc(/C=N/NC(=O)NO)cc1 | 208 µM |
| COc1cccc(/C=N/NC(=O)NO)c1 | 369 µM |
| COc1ccc(OC)c(/C=N/NC(=O)NO)c1 | 30.1 µM |
| O=C(NO)N/N=C/c1ccc(-c2ccccc2)cc1 | 42.7 µM |
| COc1ccc(/C=N/NC(=O)NO)c(O)c1 | 60.2 µM |

| SMILES | IC50 |
| --- | --- |
| CC(C)c1ccc2occ(/C=N/NC(=O)NO)c(=O)c2c1 | 32.2 µM |
| O=C(NO)N/N=C/c1cccc(C(F)(F)F)c1 | 39.5 µM |
| Cc1cccc(/C=N/NC(=O)NO)n1 | 891 µM |
| NNC(=O)NO | 282 µM |
| O=C(NO)N/N=C/c1cc(Br)cc(Br)c1O | 7.2 µM |
| O=C(NO)N/N=C/c1ccc(O)cc1O | 131 µM |
| O=C(NO)N/N=C/c1cc([N+](=O)[O-])cc([N+](=O)[O-])c1O | 821 µM |
| COc1cc(Br)cc(/C=N/NC(=O)NO)c1O | 37.7 µM |
| CN(C)c1ccc(/C=N/NC(=O)NO)cc1 | 446 µM |
| O=C(NO)N/N=C/c1cccnc1 | 607 µM |
| O=C(NO)N/N=C/c1cccc(I)c1 | 80.4 µM |
| O=C(NO)N/N=C/c1coc2c(Cl)cc(Cl)cc2c1=O | 28.2 µM |
| O=C(NO)N/N=C/c1cc(I)cc(I)c1O | 4.7 µM |
| O=C(NO)N/N=C/c1cc(Cl)cc(Cl)c1O | 6.5 µM |
| COc1cc(O)c(/C=N/NC(=O)NO)c(OC)c1 | 91.4 µM |
| NNC(N)=O [HYDRAZINECARBOXAMIDE] | > 2190 µM |
